Xi reactivation – activators of inactive X chromosome reactivation, primary screen, imaging, XiGFP fibroblasts, GFP high-content imaging, set 2; XiGFP mouse fibroblasts, % GFP-positive cells imaging, 3 d; cells co-treated with 5-aza-dC sensitizer; scaled so ellipticine positive control = 100%; activation, % at 7.58 µM; 360,000 compounds, 0.055% hits; AID 743238, 2013;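 active means mean normalized replicate activation at least 10% and every replicate at or above 10%; inconclusive means only one of the two criteria met; inactive means mean below 10% and not all replicates reach 10%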;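 further: 0% = median of on-plate neutral control wells and 100% = ellipticine 6 µM median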
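System: SV40-immortalized XiGFP fibroblast cells, line 68-5-11 / Incubation: 3-day compound exposure, then 15 min fixation at room temperature / Compound: single concentration per compound, delivered by pin transfer / Buffer or medium: DMEM plus 5-aza-dC sensitizer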
PAX8 reporter – inhibitors of PAX8-driven TPO luciferase reporter, primary screen, RMG-I cells, single concentration. SteadyGlo, 24 h. inhibition, % at 12.6 µM. 360,000 compounds, 1.2% hits. AID 652154, 2013;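 active means mean replicate inhibition at least 60% with every replicate also reaching 60%; inconclusive means only one of the two criteria is met; inactive means mean below 60% and not all replicates reaching 60%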;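 further: luciferase light reporting Pax8 driven TPO promoter activity; plate controls were median of neutral control wells for no effect and mitoxantrone controls for full effect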
MLL AF4-AF9 inh – inhibitors of AF4 peptide binding to AF9, primary screen, biochemical, AlphaScreen, biotin-AF4 peptide, FLAG-AF9, single point; Protein AF-9 (Homo sapiens), P42568; inhibition, % at 10 µM; 350,000 compounds, 0.47% hits;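 active means every replicate reaching a set inhibition limit, whatever the replicate mean, cut at about 25% in these data; inconclusive means mean inhibition reaches that limit but some replicates miss it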;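 further: 0% = plate neutral control median and 100% = total signal loss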
Target sequence (P42568 whole entry, looked up): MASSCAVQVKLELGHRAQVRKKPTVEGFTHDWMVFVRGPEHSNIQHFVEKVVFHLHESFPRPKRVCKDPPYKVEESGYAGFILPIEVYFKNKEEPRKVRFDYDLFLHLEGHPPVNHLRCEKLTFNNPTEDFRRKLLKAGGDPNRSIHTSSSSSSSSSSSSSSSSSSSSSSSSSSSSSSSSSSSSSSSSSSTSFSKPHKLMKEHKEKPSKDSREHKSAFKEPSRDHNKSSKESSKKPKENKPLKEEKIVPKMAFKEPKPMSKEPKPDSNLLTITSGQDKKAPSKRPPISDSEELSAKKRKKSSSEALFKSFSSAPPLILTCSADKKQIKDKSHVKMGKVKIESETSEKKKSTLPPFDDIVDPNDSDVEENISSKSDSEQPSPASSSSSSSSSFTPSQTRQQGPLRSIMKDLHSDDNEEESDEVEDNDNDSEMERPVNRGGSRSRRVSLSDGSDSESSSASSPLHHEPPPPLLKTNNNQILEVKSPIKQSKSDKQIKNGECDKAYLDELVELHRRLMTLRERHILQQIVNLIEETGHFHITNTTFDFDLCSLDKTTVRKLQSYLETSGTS
EWS-Fli block – EWS/Fli-driven NR0B1 reporter inhibitors, primary screen, A673 cells, NR0B1 luciferase, luminescence, MLPCN library; inhibition, % at 12.6 µM; AID 651661, 2012; 350,000 compounds, 0.67% hits; viability-normalised;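 active means mean inhibition of at least 50% after viability correction, with every replicate also passing that limit; inconclusive means mean reaches 50% but only one of two replicates passes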;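 further: firefly luciferase signal divided by Alamar Blue viability fluorescence both relative to DMSO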
PGC1a acetyl inh – inhibitors of PGC1a acetylation signal, primary screen, cell-based, U2OS, AlphaScreen, inhibitor mode | AID 651687, 2012 | inhibition, % at 15.6 µM | AlphaScreen anti-acetyl-lysine; with virally co-expressed GCN5 acetyltransferase | 350,000 compounds, 0.17% hits;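 active means every replicate shows inhibition of at least 40%; inconclusive means mean inhibition at least 40% but some replicate below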;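 further: 0% = neutral control wells and 100% = positive control wells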
GSIS activator – GLuc luminescence reporter in INS-1E cells, primary screen for activators of glucose-dependent secretion of insulin; INS-1E GLuc reporter insulin secretion, 2-3 h; activation, % at 16.6 µM; 370,000 compounds, 0.61% hits;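 active means lowest replicate activation of at least 40%, so every replicate reaches that level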;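 further: 0% = median of neutral control wells and 100% = median of IBMX positive control wells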
* hit, by the source's call; ? = inconclusive; . = no result given. Only some compounds are listed: those with a hit (about 2.1% of all), similar ones and a draw of the others.

SMILES	Xi reactivation	PAX8 reporter	MLL AF4-AF9 inh	EWS-Fli block	PGC1a acetyl inh	GSIS activator
Cc1ccc(Cl)cc1NC1=C/C(=N\S(=O)(=O)c2cccs2)c2ccccc2C1=O	-0.1	104.3*	6.0	45.3	8.0	-4.2
COC(=O)c1cccc(Cn2nnc3ccccc3c2=O)c1	.	.	.	.	-6.2	.
O=C1CCCc2ccccc2N1Cc1ccc(F)cc1	0.1	10.2	-1.2	-1.5	3.8	3.0
CC(=O)c1ccc(Nc2nc(-c3sc(C)nc3C)cs2)cc1	0.2	22.2	2.0	65.7*	-26.4	-6.1
Cc1ccnc(NC(c2ccccc2)c2ccc3cccnc3c2O)c1 (centres undefined)	-0.2	50.5	29.2*	22.4	5.9	-8.7
COc1cc(C2c3cc4c(cc3C(OC3OC5COC(c6cccs6)OC5C(O)C3O)C3COC(=O)C23)OCO4)cc(OC)c1O (centres undefined)	1.1	68.6*	1.8	59.8*	.	.
Cc1ccc(S(=O)(=O)Nc2cccc3c2O[C@@H](CN(C)S(C)(=O)=O)[C@@H](C)CN([C@H](C)CO)C3=O)cc1	0.3	2.8	-4.1	-1.9	14.3	13.6
CCC(C)N1CCN(C(=O)C2CCN(S(=O)(=O)c3c(C)noc3/C=C/c3ccco3)CC2)CC1 (centres undefined)	0.0	70.4*	14.9	8.1	-0.4	16.3
C(=NN1CCCCCC1)c1cccc2ccccc12	0.0	7.5	9.1	-16.6	0.8	.
Cc1ccc(C(=O)c2sc3c(c2N)c(=O)[nH]c(=O)n3CCc2ccccc2)cc1	0.0	-6.6	.	.	.	24.6
COc1ccc(S(=O)(=O)N(C)C[C@@H]2Oc3ccc(NC(=O)Nc4ccc(C(F)(F)F)cc4)cc3C(=O)N([C@H](C)CO)C[C@@H]2C)cc1	0.2	.	0.0	7.0	13.0	-3.3
COc1cc(OC)c(OC)cc1/C=C1\CC(C)C/C(=C\c2cc(OC)c(OC)cc2OC)C1=O (centres undefined)	0.3	74.1*	18.4	5.3	17.9	-2.9
C[C@H]1CCCCO[C@@H](CN(C)Cc2ccc(Cl)c(Cl)c2)[C@@H](C)CN([C@@H](C)CO)C(=O)c2cc(NC(=O)Nc3ccc(C(F)(F)F)cc3)ccc2O1	0.4	83.3*	1.0	-0.7	0.2	10.6
COc1ccc2oc(C(=O)NCC(c3ccco3)N(C)C)c(C)c2c1 (centres undefined)	0.0	-85.7	34.6*	-43.8	.	-0.4
C[C@@H]1CN([C@@H](C)CO)C(=O)c2cc(N(C)C)ccc2O[C@@H](C)CCCCO[C@H]1CN(C)Cc1ccc(C(F)(F)F)cc1	0.2	21.0	37.5*	12.3	18.7	-23.9
N#C[C@H]1[C@H](c2ccc(C#Cc3ccc(F)cc3)cc2)[C@H](CO)N1C(=O)Nc1ccc(F)cc1	0.1	49.5	-1.5	8.7	2.0	5.9
C[C@@H]1CCCCO[C@@H](CN(C)Cc2ccc(C(F)(F)F)cc2)[C@H](C)CN([C@H](C)CO)C(=O)c2cc(NC(=O)Nc3ccc(C(F)(F)F)cc3)ccc2O1	0.0	68.5*	.	-0.3	6.1	3.9
C[C@H]1CN([C@@H](C)CO)C(=O)Cc2cc(NC(=O)NC3CCCCC3)ccc2O[C@H]1CN(C)Cc1ccc(-c2ccccc2)cc1	0.2	103.2*	-0.7	10.2	-5.4	-2.7
O=C(CSc1nnnn1-c1ccccc1)Nc1ncc(Cc2cccc(Cl)c2Cl)s1	-0.3	-3.2	-5.9	10.5	.	.
COc1ccc(-c2cn(CC[C@H]3CC[C@H](NC(=O)Cc4ccccn4)[C@H](CO)O3)nn2)cc1	0.0	54.9	1.4	-8.4	16.6	-0.9
CC1=CC(C)(C)N(C(=O)CCl)c2ccccc21	0.0	18.0	-2.5	6.8	.	0.8
COc1ccc2c3c(n(C)c2c1)[C@@H](CO)N(C(=O)c1ccc(F)cc1)CC31CN(C)C1	-0.1	.	.	-5.9	4.2	-10.6
C[C@@H]1CN([C@H](C)CO)C(=O)c2cc(NC(=O)Cc3ccccc3)ccc2O[C@@H](C)CCCCO[C@@H]1CN(C)C(=O)Nc1cccc2ccccc12	0.0	63.5*	1.1	-8.3	4.1	-0.2
NC(=O)c1c(NC(=O)c2ccccc2)sc2c1CCN(Cc1ccccc1)C2	43.8*	-55.1	-8.6	-32.7	2.8	-13.6
CN1CCC(N(C)S(=O)(=O)c2ccc(NC(=O)COc3ccc(Br)cc3Cl)cc2)CC1	-0.1	13.0	7.8	38.1	.	10.7
SMILES	Xi reactivation	PAX8 reporter	MLL AF4-AF9 inh	EWS-Fli block	PGC1a acetyl inh	GSIS activator
COC(=O)C[C@H]1CC[C@@H]2[C@@H](COc3ccc(NC(=O)Nc4ccc(C#N)cc4)cc3C(=O)N2C)O1	0.2	-4.3	-8.6	-6.3	-11.7	0.3
Cc1ccc(/C=N/NC(=O)c2csc3c2CCCC3)cc1	.	.	.	.	-1.7	.
COCC(=O)Nc1ccc2c(c1)OC[C@H](C)NC[C@H](C)[C@@H](OC)CN(C)C2=O	0.4	.	-4.9	.	2.3	10.6
C[C@H]1CN([C@@H](C)CO)C(=O)c2cc(NS(=O)(=O)c3ccccc3)ccc2O[C@H]1CN(C)Cc1ccc(Oc2ccccc2)cc1	-1.2	-21.6	4.1	6.7	4.8	-14.7
O=C(N[C@@H]1CC[C@@H](CC(=O)N2CCCCC2)O[C@H]1CO)c1ccc2c(c1)OCO2	-0.1	-0.3	-0.6	-3.5	4.5	-4.9
COc1ccc(-c2nc3cnccn3c2Nc2ccc3c(c2)OCO3)cc1	0.0	7.6	27.7*	10.8	-15.0	-15.2
Cc1noc(C)c1COc1ccccc1C(=O)N1CCN(c2cccc(C(F)(F)F)c2)CC1	-0.7	22.0	-4.4	64.1*	-5.0	-61.4
C[C@@H]1CN([C@H](C)CO)C(=O)Cc2cc(NS(=O)(=O)c3ccccc3)ccc2O[C@@H]1CN(C)CC1CCCCC1	0.2	-3.5	2.6	64.2*	.	4.6
CCOC(=O)C1=C(COC(=O)/C=C/c2ccc(OCC)c(OC)c2)NC(=O)NC1C (centres undefined)	0.5	.	-1.0	6.5	.	89.8*
CCOc1ccccc1NC(=O)C(C)N1C(=O)c2ccccc2S1(=O)=O (centres undefined)	0.2	-11.7	29.1*	-6.5	.	-11.5
CCOc1ccc(CCNC(=O)COC(=O)COc2ccc(Br)cc2)cc1OCC	0.1	-8.3	-1.1	-1.2	8.9	69.5*
C[C@@H]1CN([C@@H](C)CO)C(=O)c2cc(NS(=O)(=O)c3cccs3)ccc2O[C@@H](C)CCCCO[C@H]1CN(C)Cc1ccc(C(F)(F)F)cc1	-0.6	83.8*	-0.6	17.2	-5.3	-23.9
O=C(/C=C/C(Cl)(Cl)Cl)Nc1ccc(Cl)cc1	-0.1	51.2	4.8	52.6*	9.0	170.5*
N#Cc1nc(COc2ccccc2Cl)oc1N1CCCC1	0.0	8.1	26.3*	-10.4	.	.
CC(C)CC#Cc1ccc([C@@H]2[C@@H](CO)N3C(=O)CN(C(=O)NC(C)C)C[C@H]23)cc1	0.5	.	.	.	.	-2.9
C[C@H](CO)N1C[C@H](C)[C@H](CN(C)C(=O)c2cnccn2)Oc2ncc(/C=C/c3ccccc3)cc2C1=O	0.4	.	-0.1	-10.5	4.1	10.4

Assay outcomes deposited in PubChem BioAssay by Broad Institute.
